High-throughput results deposited in PubChem BioAssay by several laboratories.
Mdm2 ligase inh: blocks human Mdm2 ubiquitin ligase activity | Q00987 | cell-based MDM2 ubiquitination luciferase reporter, 2 h; 0 = plate control, 100 = twice control, blank-subtracted | signal enhancement, % at 5 µM | 0.11% of 210,000 active;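 active means signal enhancement of 30% or more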;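 further: luminescence tracks abundance of the self-degrading MDM2-luciferase fusion protein; higher signal means inhibition of MDM2 E3 ligase activity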
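Test system: mammalian cells stably expressing self-ubiquitinating, self-degrading MDM2 E3–luciferase fusion; Amount: 2000 cells in each well; Medium: DMEM; Schedule: 4 h settle plus 2 h compound, 37 °C; Technique: SteadyLite luciferase luminescence after 15 min room-temperature reagent incubation; Benchmarks: plate control and blank wells.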
14-3-3 Bad PPI: disrupts binding of bovine 14-3-3 zeta to phospho-Bad peptide; TR-FRET 14-3-3zeta/Dy647-pBad peptide displacement, 1 h; 0.71% of 220,000 active; AID 781; inhibition, % at 21.7 µM;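 active means inhibition above about 70%, limit read from the data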;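 further: 0% = full 14-3-3 plus peptide FRET controls and 100% = background without 14-3-3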
Hck Nef HTS: blocks Nef-activated human Hck kinase; P08631; Recombinant Hck-YEEI plus Nef, Z-Lyte FRET kinase assay; inhibition, % at 20 µM; 0.68% of 220,000 active; AID 463187;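 active means Hck-Nef kinase inhibition above about 50%, limit read from the data; inactive means inhibition below that limit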;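 further: 0% = DMSO with Hck plus Nef and 100% = Hck alone without Nef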
Wee1 stabilizer: blocks degradation of human Wee1 kinase; 1.2% of 220,000 active; reporter increase, % at 5 µM; AID 1321; HeLa Luc-Wee1K328M stability, luciferase luminescence; 100% = proteasome inhibitor MG132 effect;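 active means activation above the mean of all tested compounds plus 3 SD, set per screening run, cut at about 8.8% in these data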;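 further: cells exposed to compound for 20 h before luminescence read; 0% = DMSO alone and 100% = MG132 at 30 µM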
Target sequence (P30291 whole entry K328M): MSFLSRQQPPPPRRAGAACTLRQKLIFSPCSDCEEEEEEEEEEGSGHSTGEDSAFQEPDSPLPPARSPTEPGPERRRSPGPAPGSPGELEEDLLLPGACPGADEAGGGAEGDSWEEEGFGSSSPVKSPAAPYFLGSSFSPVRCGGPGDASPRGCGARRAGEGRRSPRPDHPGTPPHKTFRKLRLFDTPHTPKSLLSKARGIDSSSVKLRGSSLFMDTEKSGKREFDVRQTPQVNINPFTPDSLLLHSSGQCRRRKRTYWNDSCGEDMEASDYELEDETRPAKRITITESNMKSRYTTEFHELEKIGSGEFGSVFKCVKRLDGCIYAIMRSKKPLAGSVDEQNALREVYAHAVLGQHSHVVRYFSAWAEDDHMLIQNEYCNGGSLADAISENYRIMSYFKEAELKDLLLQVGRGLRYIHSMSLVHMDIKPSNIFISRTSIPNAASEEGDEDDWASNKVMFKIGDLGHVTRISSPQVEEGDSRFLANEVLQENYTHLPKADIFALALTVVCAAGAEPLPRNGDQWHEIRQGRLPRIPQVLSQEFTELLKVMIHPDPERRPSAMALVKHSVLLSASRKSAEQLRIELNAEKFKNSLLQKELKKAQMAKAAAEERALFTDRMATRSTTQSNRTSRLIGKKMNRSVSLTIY
TbHK1 inh: blocks Trypanosoma brucei hexokinase 1 activity. recombinant TbHK1, G6PDH-coupled NADH A340. 0.11% of 220,000 active. inhibition, % at 10 µM;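 active means inhibition of 50% or more in the single-dose primary screen; inactive means inhibition below 50%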
* = called active by the depositor; . = no result shown; [ ] = dose if it differs, or a comment. A selection: hits, their analogues and other compounds. The true share with any hit is near 2.7%.

SMILES	Mdm2 ligase inh	14-3-3 Bad PPI	Hck Nef HTS	Wee1 stabilizer	TbHK1 inh
COc1ccc(/C=C/C(=O)c2ccoc2)cc1	-12	-5	0	13*	-34
Nc1[nH]nc2nc(N3CCCC3)nc(-c3ccccc3)c12	-5	7	43	-2	-5
CCOc1ccccc1-c1nc(-c2ccc(C)nc2OC)no1	5	-4	0	9.5*	5
COC(=O)c1ccc(CSc2nc3c(cnn3-c3ccc(C)c(C)c3)c(=O)[nH]2)o1	-15	8	3	3	-10
Cc1cc2ccccn2c1C(=O)c1ccc(N/N=C/c2ccc(C(=O)O)cc2)c([N+](=O)[O-])c1	.	73*	-15	0	-21
Cc1nc(-c2ccccc2)cn(O)c1=O	-3	72*	20	3	-15
COc1cccc(Nc2nc(-c3cccc(N4C(=O)c5ccccc5C4=O)c3)cs2)c1	5	84*	-1	-3	-15
COc1cccc2c1OC1(C)CC2NC(=O)N1c1cccc(C(=O)Nc2ccc3c(c2)OCCO3)c1 (stereo not given)	6	9	4	4	-3
c1ccc2[nH]c(CN3CCCCCC3)nc2c1	-10	-8	7	2	-13
COc1ccc(CNS(=O)(=O)c2ccc(OC)cc2)cc1	-15	2	0	1	-3
CCc1nnc(NC(=O)C2=CCN(S(=O)(=O)c3ccc(F)cc3)CC2)s1	.	8	15	-1	-4
CCc1cc(=O)oc2c(CN3CCCC3)c(O)c(Cl)cc12	-9	.	102*	0	-30
CCCNC(=O)c1c(N)n(-c2cccc(OC)c2)c2nc3ccccc3nc12	-16	-8	77*	0	-11
CC1CCN(C(=O)COC(=O)c2ccc3c(c2)OCO3)CC1	-10	1	-9	0	-2
O=[N+]([O-])c1ccc(/C=N/NC(=S)Nc2ccccc2F)o1	-23	-10	0	-2	1
CCC1=C(OC(=O)N(CC)CC)N2C(=O)OC(=NCC3CC3)[C@]2(Cc2ccccc2)[C@H]2C1=CC[C@H]1C(=O)N(CC)C(=O)[C@H]12	17	-6	26	.	-21
O=C(CCCN1C(=O)/C(=C\c2cccs2)SC1=S)NNC(=O)c1cccnc1	-3	-12	19	10*	-8
Cc1ccnc(NC(=S)NC(=O)c2cccs2)c1	.	-6	2	8	-5
Cc1cccn2c(=O)c3cc(C(=O)NCC4CCCO4)n(C)c3nc12 (stereo not given)	.	.	30	2	-7
CN(C)CCCNC(=S)NCCNc1nc2cc3c(cc2cc1C#N)OCO3	-3	-7	51*	0	4
O=C(Nc1cccc(S(=O)(=O)N2CCCCC2)c1)Nc1ccc(Cl)cc1Cl	.	-7	1	-1	11
O=C(CN1C(=O)NC(CCc2ccccc2)C1=O)NC1CC1 (stereo not given)	-36	4	17	11*	-2
NC(=O)c1cc2ccc(O)cc2oc1=Nc1ccccc1	-8	-11	46	-2	-4
CCOc1ccc(NC(=O)CN2C(=O)CSC(C)C2=O)cc1 (stereo not given)	-3	-3	15	-1	-3
Cc1noc(C)c1S(=O)(=O)Nc1ccc(C(=O)NC2CCCCCC2)cc1	-11	9	0	-1	2
SMILES	Mdm2 ligase inh	14-3-3 Bad PPI	Hck Nef HTS	Wee1 stabilizer	TbHK1 inh
COc1ccc(NC(=O)N2CCC(c3nc4ccccc4[nH]3)CC2)cc1	-2	-4	-9	1	5
Oc1ccc(-c2nc3ccccc3s2)c(O)c1	-10	8	163*	-1	-25
CCOC(=O)CSc1nnc(CNC(=O)c2cccs2)n1-c1cc(C)ccc1C	-23	-2	0	2	-5
O=C(Nc1ccc(Cl)cc1)N1CCc2ccccc2C1	-8	8	13	9.7*	9
Oc1ccc(N=Cc2ccc(O)c(O)c2)cc1	-15	86*[fluorescence artefact?]	3	-3	-18
OC(COCc1ccc2c(c1)OCO2)CN1CCN(Cc2ccccc2)CC1 (stereo not given)	-20	79*	-25	-2	-2
O=C(Nc1ccc2c(c1)OCO2)C1CCN(S(=O)(=O)c2cccs2)CC1	-18	5	1	3	-3
CN(Cc1ccccc1)C(=O)C1CCCN(Cc2ccc(Cl)cc2)C1 (stereo not given)	-11	76*	2	-2	3
NC(=O)C1CCCN(Cc2ccc(Cl)cc2)C1 (stereo not given)	10	72*	0	7	5
COc1ccc(N2CCN(C(=O)CN(C3CCCCC3)S(C)(=O)=O)CC2)cc1	-48	-3	22	9.1*	2
Cc1ccc2cc(C(=O)O)c(C)nc2c1	13	79*	-1	-3	-2
C/C(=N\NC(=O)c1nn(C)c(C)c1Br)c1cccc(NC(=O)c2ccoc2C)c1	-4	-6	-2	9.8*	1
Oc1cccc(NC(=S)Nc2ccccc2)c1	.	99*	27	0	4
CCCCN(C(=O)CSc1nnnn1C)c1c(N)n(Cc2ccccc2)c(=O)[nH]c1=O	7	3	11	0	-16
Cc1cc(C)nc(/N=C2\NC(=O)CC(C(=O)O)N2c2ccc(Oc3ccccc3)cc2)n1 (stereo not given)	-1	-1	2	-2	8
COC(=O)c1c(NC(NC(=O)C(C)C)C(Cl)(Cl)Cl)sc2c1CCC2 (stereo not given)	-6	-8	1	-3	26
COc1ccc(F)cc1C(=O)C1CCCN(C(=O)CSc2ccccn2)C1 (stereo not given)	-3	1	6	-1	-5
O=C(C1CCC(=O)N1Cc1ccccc1Cl)N1CCN(c2ccc(F)cc2)CC1 (stereo not given)	-18	-6	0	4	-4
Cc1nn2cc(-c3ccccc3)nc2[nH]c1=O	-13	5	9	-1	-14
O=C(CSc1nc2nc(-c3cccs3)cc(C(F)(F)F)c2c(=O)[nH]1)Nc1ccc(F)c(F)c1	-14	1	54*	2	3
Cc1c(C(=O)/C=C/N(C)C)nnn1-c1ccc(Cl)c(Cl)c1	3	-5	11	3	-16
NS(=O)(=O)c1cc(C(=O)OCC(=O)Nc2ccc(N3CCCCC3)cc2)ccc1Cl	-1	-3	-4	4	-7
